The entries come from a sample that favours hits as a whole.
HSF1 activator – increases HSF-1 driven luciferase reporter signal | activation, % at 9 µM | NIH3T3-HGL HSF-1 luciferase reporter, MG132, 8 h; 100% = twice DMSO control signal | hit rate 1.7% among 300,000;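 active = mean replicate activation of at least 50% with a set share of replicates each reaching 50%; inconclusive = only one of those two conditions met; inactive = mean below 50% and too few replicates reaching it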;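 also: 0% = median of the neutral control wells and 100% = twice that signal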
T cruzi inh – T. cruzi replication inhibition; hit rate 1.4% among 300,000; inhibition, % (test concentration not listed); T. cruzi beta-gal in NIH3T3, luminescence, 90 h; AID 1885;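 active = mean inhibition across valid replicates above about 55%, limit read from the data; inconclusive = mean below that limit but half or more replicates reach it; inactive = mean below it, under half of replicates reach it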;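 also: signal also drops with host cell toxicity which is not excluded here; 0% = plate median of DMSO wells and 100% = zero luminescence signal; higher percent means less beta-gal luminescence so fewer parasites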
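System: Mouse NIH/3T3 fibroblasts infected with β-gal-expressing T. cruzi Tulahuen C4 | Quantity: NIH/3T3 cells, 5,000 per well | Reagent: 5000 reporter trypomastigotes per well | Dosing: Compound pinned at 50 nL/well, DMSO | Schedule: 3 h host attachment, then at least 90 h co-culture | Detection: GalScreen luminescence, 60 min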
HSF1 inh – HSF1 inhibition; NIH3T3-HGL HSE-luciferase, MG132-induced, luminescence 8 h; stronger effect = lower value; activity change, negative = inhibition, % at 7.5 µM (by protocol); hit rate 0.77% among 300,000;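 active = more than half of replicate wells show activity change below -50%, luminescence cut by over half; inconclusive = some wells, but at most half, below -50%; inactive = no replicate well below -50%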;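 also: luciferase reports HSF-1 transcriptional activity via heat shock element; 0% = median of DMSO wells and -100% = zero luminescence signal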
Hsp70 act – Hsp70 transcriptional activation, primary screen; HeLa Hsp70 promoter luciferase reporter, luminescence; scaled: vehicle 0, proteasome-inhibitor control 100%; activation, % at 10 µM; hit rate 0.04% among 200,000;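 active = activation above the mean across all tested compounds plus 3 SD, cutoff set per campaign, cut at about 5.5% in these data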;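 also: 100% = MG132 at 30 µM as the positive control and 0% = DMSO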
L major viab – Leishmania major promastigote growth inhibition; inhibition, % at 10 µM; Leishmania major promastigotes, resazurin fluorescence viability; hit rate 9% among 200,000; in the data active = inhibition above about 50%;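 also: promastigotes grown with compound for 44 hours at 28 °C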
* = called active by the depositor; ? = inconclusive; nt = not tested or not shown; ! = not active in a repeat.

SMILES	HSF1 activator	T cruzi inh	HSF1 inh	Hsp70 act	L major viab
Cc1cccc(C(=O)NC(=S)Nc2cccc3nc(C)ccc23)c1	6.2	-28.7	-6.1	nt	nt
CCN(CC)S(=O)(=O)c1ccc2oc(C(=O)NC3CCCc4ccccc43)c(C)c2c1 (configuration not stated)	11.6	80.9*	-5.1	-0.1	42.6
Cc1ccc(-c2nn(-c3ccccc3)cc2C(=O)Nc2ccc(C)c(S(=O)(=O)N3CCOCC3)c2)cc1	-0.4	72.9*	-0.9	-0.3	48.6
CN(Cc1cn(-c2ccccc2)nc1-c1ccc2c(c1)OCO2)Cc1nccn1C	-0.2	8.6	4.8	0.2	24.4
COc1ccc(OC)c(Nc2c3ccccc3nc3ccccc23)c1	3.3	43.0	-1.7	nt	nt
Cc1nn(C2CCS(=O)(=O)C2)c(Cl)c1/C=C/C(=O)OCC(=O)c1cc(C)n(-c2ccc(F)cc2)c1C (configuration not stated)	-5.6	7.3	-2.3	-0.1	98.2*
CC1CCC(C(C)C)C(OC(=O)Cn2c(-c3ccc(Br)cc3)[n+](C)c3ccccc32)C1 (configuration not stated)	3.9	62.9*!	-6.7	-0.3	100.4*
O=CN1CCN(C(C(=O)NC2CCCCC2)c2ccc(Cl)cc2)CC1 (configuration not stated)	4.0	8.9	8.7	nt	nt
COc1cc(Nc2nc(SCC#N)nc3ccccc23)cc(OC)c1OC	-18.0	4.5	-8.3	0.1	53.4*
O=C(Nc1nc(-c2ccc(S(=O)(=O)N3CCCC3)cc2)cs1)c1cccs1	nt	nt	nt	-0.1	99.8*
Cc1ccc(/C=C2/NC(=O)N(Cc3ccccc3)C2=O)s1	-11.6	-3.8	-6.4	-0.2	72.8*
CCCOc1ccc(N2C(=O)CC(N(Cc3ccc(OC)cc3)C(=S)Nc3ccccc3)C2=O)cc1 (configuration not stated)	21.7	26.9	16.8	0.0	68.5*
OC(CN1CCOCC1)C12CC3CC(CC(C3)C1)C2 (configuration not stated)	40.2	-10.6	14.5	0.1	-2.5
N=c1c(C(=O)NCCc2ccccc2)cc2c(=O)n3ccccc3nc2n1CCCN1CCOCC1	2.6	-2.2	-0.5	nt	nt
CC(=O)Nc1ccccc1OC(C)C(=O)NC(C)c1ccc(F)cc1 (configuration not stated)	4.1	-21.0	-7.1	0.2	-1.5
COc1cnc(-c2ccccn2)nc1Oc1ccc(Cl)cc1	-5.7	-5.6	-10.5	0.0	71.2*
COc1ccccc1CNC(=O)C1CCCN(c2cnccn2)C1 (configuration not stated)	-21.4	-4.0	2.7	nt	nt
c1ccc(-c2c[n+]3c(n2-c2ccccc2)CCC3)cc1	-8.1	-10.0	-5.4	nt	nt
COc1cc(/C=C2\NC(=S)NC2=O)ccc1OCc1cccc(C(=O)O)c1	-16.6	-6.9	-12.3	nt	nt
COc1cccc(C(=O)Nc2cc(OC)ccc2NC(=O)c2ccco2)c1	18.7	-2.3	-2.5	nt	nt
Cc1cc(C)n(C2CC(=O)N(c3ccc(Cl)c(Cl)c3)C2=O)n1 (configuration not stated)	-1.1	-11.9	-5.0	nt	nt
Cc1cccc(-n2ccc(=O)c(C(=O)Nc3ccc(S(=O)(=O)Nc4nccc(C)n4)cc3)n2)c1	-6.8	10.3	-1.0	nt	nt
CC(=O)/C(=N/Nc1ccc(Br)cc1)Sc1cccc2cccnc12	67.4*	1.8	30.1	-0.2	1.4
C/C(=N\NC(=O)c1ccc(NS(=O)(=O)c2cccs2)cc1)c1ccc2c(c1)OCO2	2.7	-5.3	-2.1	-0.4	73.6*
Cc1cc(C)n2nc(CC(=O)NNC(=O)COc3ccccc3)nc2n1	-5.6	1.6	-0.2	nt	nt
SMILES	HSF1 activator	T cruzi inh	HSF1 inh	Hsp70 act	L major viab
COc1ccc(CNC(=O)c2c(N)n(CCCN3CCOCC3)c3nc4ccccc4nc23)cc1	7.1	24.4	-4.0	-0.2	86.5*
CCOc1ccc(CN(C)CC(=O)Nc2cc(C)c(C)cc2[N+](=O)[O-])cc1	-4.5	9.1	-12.4	-0.3	-3.9
Cc1ccc(SCC(=O)OCC(=O)NCCC2=CCCCC2)cc1	-20.0	2.6	-8.2	nt	nt
Cc1ccc(/C=C2\SC(=S)N(CCC(=O)N3CCCCC3)C2=O)cc1	-1.5	-11.1	-6.1	nt	nt
COC(=O)C(CCSC)NC(=O)C12CC3CC(CC(C3)C1)C2 (configuration not stated)	nt	-8.1	nt	-0.2	94.6*
CC(C)n1nnnc1SCC(=O)Nc1ccccc1N1CCOCC1	3.3	-4.7	-2.3	nt	nt
Cc1c(C(=O)OCC(=O)Nc2ccc3c(c2)OCO3)cccc1[N+](=O)[O-]	-11.4	12.7	-7.2	-0.1	-4.7
Cc1cc(C)c2nc(-c3ccccn3)cc(C(=O)N3CCCC3)c2c1	-8.4	2.4	-2.5	nt	nt
O=C(CN(c1ccccc1)S(=O)(=O)c1ccc(Cl)cc1)Nc1cccnc1	-0.8	5.8	1.9	nt	nt
CSCCC(NC(N)=O)C(=O)Nc1ccc(F)c(Cl)c1 (configuration not stated)	-3.4	-7.7	-4.5	nt	nt
Cc1c(NC(=O)c2ccc(-c3ccc([N+](=O)[O-])cc3Cl)o2)c(=O)n(-c2ccccc2)n1C	-12.5	56.5*	5.2	-0.3	15.9
COc1ccc(N2CCN(C3CCN(S(=O)(=O)c4ccc(F)cc4)CC3)CC2)cc1	0.4	4.2	-2.4	nt	nt
Cc1ccc(C(C)C)c(OCC(O)CN2CC(C)OC(C)C2)c1 (configuration not stated)	4.6	-15.5	-6.2	0.3	95.5*
Cc1ccc(S(=O)(=O)NC(C)(C)CN2CCNCC2)cc1	23.6	?	4.4	nt	nt
COc1ccc(CCNC(=O)CCCN2C(=O)c3ccccc3C2=O)cc1	0.8	12.3	-2.5	-0.3	-6.1
Cc1cc2nnc(SCC(=O)NCC3CCCO3)n2c2ccccc12 (configuration not stated)	4.5	0.5	11.3	-0.1	7.0
Cc1cc(C)n2nc(N)c(N=Nc3cccc(Cl)c3)c2n1	55.9*	11.7	6.5	-0.1	-2.7
O=C(OCC(=O)N1CCc2ccccc21)c1ccccc1	67.5*	-0.5	33.6	-0.2	-5.2
Cc1ccc(-c2nnc(CCC(=O)NCC3C4CC5CC(C4)CC3C5)o2)s1 (configuration not stated)	34.8	4.3	35.9	0.0	6.2
Cc1ccccc1C(=O)N1CCN(C(c2ccccc2)c2ccccc2)CC1	-5.3	9.0	-11.5	nt	nt
O=C(O)/C=C/C(=O)NC1CCC(CC2CCC(NC(=O)/C=C/C(=O)O)CC2)CC1 (configuration not stated)	-2.3	-7.8	-7.8	-0.2	-6.2
O=C(N/N=C/c1ccccn1)c1ccncc1	-11.6	-9.5	-9.2	nt	nt
O=C1c2cccc(OCC(=O)N3CCCc4ccccc43)c2CCN1Cc1ccc(F)cc1	19.0	7.4	13.3	-0.4	95.3*
O=C(O)/C=C/c1ccc(Oc2ncccn2)cc1	0.0	-19.4	1.2	nt	nt
Cc1c(-c2nc(N)nc(Nc3ccc(F)cc3)n2)oc2ccccc12	44.3	62.1*	22.7	0.0	7.6
O=c1cc(CN2CCN(c3ccccc3)CC2)c2cc(O)c(-c3ccccc3)cc2o1	-1.1	-6.3	-5.9	0.5	73.3*
O=C(COc1ccc2ccccc2c1)NNC(=O)Cc1ccccc1	-1.7	-1.0	-0.3	-0.3	-6.3
COc1cc2c(cc1OC)/C(=C/C(=O)c1ccc(C)cc1)NCC2	-83.5	20.5	-80.2*	nt	nt

High-throughput results deposited in PubChem by several laboratories.
